In publication PMC11601626 (bioRxiv, 2024):
Numbering of substitutions follows the chain as printed. Names may count otherwise.

Legend:
[1] = system: HCT116 cells; assay: Colony formation assay under zeocin; assay type: cell-based, human; settings: ∆PHRF1 HCT116 cells, complemented; effect greater with WT than P221L
Procedure, shortened: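 Cells were Control+EV, ∆PHRF1+EV, and ∆PHRF1 complemented with 3XFlag-PHRF1 WT or P221L. They were harvested near 70% confluence and seeded at 500 cells/well in biological triplicate, then left to adhere overnight at 37°C. Medium was replaced with zeocin at 0, 0.375, 0.75 and 1.5 µg/mL for 9 days undisturbed. Cells were fixed in 4% formaldehyde and stained with 0.5% crystal violet; growth area was measured per imaged well.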

[2] = system: HCT116 cells; assay: Live-cell imaging growth analysis; assay type: cell-based, human; settings: ∆PHRF1 HCT116 cells, complemented; no zeocin; Incucyte, one week; n = 3
Procedure, shortened: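 Control+EV, ∆PHRF1+EV and WT- or P221L-complemented ∆PHRF1 lines were grown in McCoy's 5A with 10% FBS and penicillin/streptomycin at 37°C, 5% CO₂. They were harvested near 70% confluence and seeded at 1,000 cells/well in biological triplicate. Imaging began immediately: every 4 h for one week, 10X objective, four fields per well. Confluence was scored as percentage of area occupied by cells.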

[3] = system: HeLa cells (control and ∆PHRF1); assay: Zeocin DNA damage recovery assay, γH2A.X intensity/nucleus, HeLa; assay type: cell-based, human; settings: qGAM; 50 μg/mL zeocin 30 minutes, washout 0-26 h; p-value 4.79x10-5 (Wald)
[4] = target: unmodified biotinylated nucleosome (EpiCypher) (human) (UniProt P68431); assay: BLI
[5] = system: H3 (1–20)-FAM; assay: Histone peptide fluorescence polarization; assay type: binding; settings: protein 50 to 0.0061 μM, pH 8.0, KD n.d.
[6] = system: GST-PHRF1^RP(P221L); assay: Histone peptide microarray with GST-PHRF1^RP; assay type: binding, human; settings: over 300 differentially-modified histone peptides
[7] = system: differentially modified biotinylated nucleosomes; assay: Nucleosome pulldown assay; assay type: binding; settings: 2.5 pmol protein, 12.5 pmol nucleosomes, pH 7.5, 4°C overnight
Procedure, shortened: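 Binding buffer: 50 mM Tris-HCl pH 7.5, 150 mM NaCl, 0.5% BSA, 0.1% NP-40, 10% glycerol. GST-PHRF1 RP, PHD or RP(P221L) was mixed with the modified biotinylated nucleosomes. Beads were washed three times in binding buffer, 5 min each at 4°C with rotation, then taken up in SDS loading dye. Immunoblots used anti-GST for PHRF1 and anti-H3 for nucleosome presence.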

[8] = system: biotinylated unmodified nucleosomes; assay: Biolayer interferometry; assay type: binding; settings: BLI; protein 25 to 1.625 μM; pH 7.0; 37°C; KD n.d.
[9] = system: differentially modified biotinylated nucleosomes; assay: dCypher nucleosome alphascreen binding assay; settings: GST-PHRF1^RP 3 nM, nucleosomes 10 nM, duplicate

Molecule: 3XFlag-PHRF1^P221L: 3XFlag-tagged PHRF1 P221L mutant expressed by lentivirus in HCT116 ∆PHRF1 cells
- rescue of colony growth at 0.375 μg/mL zeocin, in words [1]: partial rescue of growth
- rescue of growth under normal conditions, in words [2]: partially rescuing the growth phenotype

Molecule: 3XFlag-PHRF1^WT: N-terminally 3XFlag-tagged PHRF1 expressed by lentivirus in HCT116 ∆PHRF1 cells
- rescue of colony growth at 0.375 μg/mL zeocin, in words [1]: partial rescue of growth
- rescue of growth under normal conditions, in words [2]: largely rescued the growth defects

Molecule: Cc1c(N)nc([C@H](CC(N)=O)NC[C@H](N)C(N)=O)nc1C(=O)N[C@H](C(=O)N[C@H](C)[C@@H](O)[C@H](C)C(=O)N[C@H](C(=O)NCCC1=N[C@@H](c2nc(C(=O)NCCCCN=C(N)N)cs2)CS1)[C@@H](C)O)[C@@H](O[C@@H]1O[C@@H](CO)[C@@H](O)[C@H](O)[C@@H]1O[C@H]1O[C@H](CO)[C@@H](O)[C@H](OC(N)=O)[C@@H]1O)c1cnc[nH]1 [zeocin, phleomycin D1]
- Parametric Coefficient, γH2A.X intensity/nucleus, ∆PHRF1 vs Control [3]: −345.25

Molecule: GST-PHRF1^RP (RING-PHD region of PHRF1, residues 107-232) (from UniProt Q9P1Y6 107-232) (domain or fragment)
- Kd [4]: 1010 nM

B1: GST-PHRF1^RP(P221L): GST-PHRF1^RP with P221 mutated to leucine (protein)
chain: SCPICLNAFRDQAVGTPENCAHYFCLDCIVEWSKNANSCPVDRTLFKCICIRAQFGGKILRKIPVENTKASEEEEDPTFCEVCGRSDREDRLLLCDGCDAGYHMECLDPPLQEVLVDEWFCPECAA
modifications: left off: GST, end not stated, kept
- binding to H3 1–20(FAM), in words [5]: little to no observable binding
- binding to histone peptides, in words [6]: virtually no binding to any histone peptide on the microarray
- nucleosome interaction of P221L mutant, in words [7]: abolished all nucleosome interaction
- binding to nucleosomes, in words [8]: no detectable binding to nucleosomes

B2: GST-PHRF1^RP: GST-tagged PHRF1 RING-PHD region, residues 107–232 of PHRF1 (protein)
chain: B1 chain with L115P
modifications: left off: GST, end not stated, kept
- nucleosome binding, H3K9me3 versus unmodified, in words [9]: heightened binding
